In ChEMBL document CHEMBL1126679 (J Med Chem, 1993):

Assays:
D(2) dopamine receptor [1] = molecular target: T1, D(2) dopamine receptor (Homo sapiens, UniProt P14416); assay: Intrinsic activity against dopamine D 2 receptor; format: functional; settings: Cricetulus griseus
Summary of the method: (§1)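 Membranes from CHO cells stably transfected with D2 receptor. Low-affinity agonist state affinity came from [3H]raclopride displacement with high GTP, and high-affinity state affinity from [3H]U-86170 displacement without GTP.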

D(2) dopamine receptor [2] = molecular target: T1, D(2) dopamine receptor; assay: Compound was tested for agonistic activity against D2 receptor from cloned CHO cells, used [3H]U-86170 as radioligand; format: functional, cell-based, Cricetulus griseus
D(2) dopamine receptor [3] = molecular target: D(2) dopamine receptor (Rattus norvegicus, UniProt P61169); assay: Compound was tested for antagonistic activity against D2 receptor from rat striatum, used [3H]raclopride as radioligand; format: functional
Sequence of D(2) dopamine receptor (Rattus norvegicus, UniProt P61169) (P61169 whole entry): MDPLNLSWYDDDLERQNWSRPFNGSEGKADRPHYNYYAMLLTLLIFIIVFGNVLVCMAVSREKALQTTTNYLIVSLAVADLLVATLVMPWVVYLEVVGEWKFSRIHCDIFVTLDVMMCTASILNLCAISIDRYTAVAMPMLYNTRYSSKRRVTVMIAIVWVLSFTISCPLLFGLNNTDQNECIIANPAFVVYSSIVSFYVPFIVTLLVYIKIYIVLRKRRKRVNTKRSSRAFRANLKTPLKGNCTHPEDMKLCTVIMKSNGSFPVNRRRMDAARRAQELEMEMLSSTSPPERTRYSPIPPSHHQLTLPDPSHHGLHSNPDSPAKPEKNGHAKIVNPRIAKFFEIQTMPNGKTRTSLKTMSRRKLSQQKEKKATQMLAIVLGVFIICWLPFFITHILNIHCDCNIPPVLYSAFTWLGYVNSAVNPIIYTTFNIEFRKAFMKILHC

D(2) dopamine receptor [4] = molecular target: T1, D(2) dopamine receptor; assay: Intrinsic activity was Determined; format: functional
[5] = Binding affinity against 5-hydroxytryptamine 1A receptor from bovine hippocampus, used [3H]8-OH-DPAT as radioligand
[6] = (§2) Intrinsic activity was 100% of highest possible agonist.; format: functional
[7] = as §2; format: functional; summary of the method: as §1; remark: listed apart in the source

T1 sequence (P14416 whole entry): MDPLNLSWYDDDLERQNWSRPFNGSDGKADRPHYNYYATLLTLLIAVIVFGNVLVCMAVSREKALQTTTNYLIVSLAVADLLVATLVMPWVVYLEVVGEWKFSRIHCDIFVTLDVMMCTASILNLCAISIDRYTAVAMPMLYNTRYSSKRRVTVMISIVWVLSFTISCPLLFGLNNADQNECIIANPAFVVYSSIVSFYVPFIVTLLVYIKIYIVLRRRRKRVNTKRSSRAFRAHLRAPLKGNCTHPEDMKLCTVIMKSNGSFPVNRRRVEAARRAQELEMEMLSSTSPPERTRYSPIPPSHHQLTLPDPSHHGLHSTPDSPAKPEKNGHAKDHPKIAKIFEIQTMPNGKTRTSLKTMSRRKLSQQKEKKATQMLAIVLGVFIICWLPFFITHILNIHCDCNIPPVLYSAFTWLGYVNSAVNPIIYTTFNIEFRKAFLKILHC

Structure (SMILES) | Intrinsic activity (D(2) dopamine receptor [1]) | Ki (D(2) dopamine receptor [2]) [nM] | Ki (D(2) dopamine receptor [3]) [nM] | further results
CCCN1CC[C@@H]2Cc3c(O)cccc3C[C@H]21 | 109% |  |  | 
C=CCN1CC[C@@H]2c3cccc(O)c3CC[C@@H]21 | 47% | 59 | 259 | 
CCCN1CCC2c3cccc(O)c3CCC21 (racemic; 15a) | 1% |  |  | 
CCCN1CC[C@@H]2Cc3c(cccc3OC)C[C@H]21 | 37% |  |  | 
C=CCN1CCC2c3cccc(OC)c3CC[C@@H]21 (mixture of isomers) | 0% |  | 99 | 
C=CCN1CC[C@H]2c3c(O)cccc3CC[C@H]21 (racemic) |  | 153 |  | Intrinsic activity (D(2) dopamine receptor [4]): 7%
CCCN1CCC2c3cccc(O)c3CCC21 (racemic; 14a) |  | 93 | 33 | 
C=CCN1CC[C@H]2Cc3c(O)cccc3CC21 (single isomer, unassigned) | 21% | 235 | 47 | 
CCCN1CC[C@H]2Cc3c(O)cccc3CC21 (single isomer, unassigned) | 18% | 917 | > 630 | 
CCCN1CC[C@H]2c3c(O)cccc3CC[C@H]21 (single isomer, unassigned) |  |  |  | Intrinsic activity (D(2) dopamine receptor [4]): 0%
C=CCN1CC[C@@H]2Cc3c(O)cccc3C[C@H]21 | 106% |  |  | 
C=CCN1CCC2c3cccc(O)c3CCC21 (racemic; 14c) | 44% |  |  | 
CCCN1CC[C@H]2c3c(cccc3OC)CC[C@H]21 (racemic) |  |  | > 1000 | 
CCCN1[C@H](C)C[C@@H]2Cc3cccc(OC)c3C[C@@H]21 |  |  |  | Ki [5]: 384 nM
CCCN(CCC)[C@@H]1Cc2cccc3nc(O)n(c23)C1 |  |  |  | Intrinsic activity [6]: 91
C=CCN1CC[C@H]2c3c(cccc3OC)CC[C@H]21 (single isomer, unassigned) | 17% |  |  | 
C=CCN1CC[C@H]2c3c(cccc3OC)CC[C@H]21 (racemic) |  | 7 |  | 
CCCN(CCC)[C@@H]1CCc2c(OC)cccc2[C@@H]1C | 0 | 13 | 22 | 
CCCN(CCC)[C@@H]1Cc2cccc3c2N(CC(=O)N3)C1 (racemic) | 70% |  | 28 | 
C=CCN1CCC2Cc3c(cccc3OC)C[C@H]21 (mixture of isomers) |  |  | > 1000 | Intrinsic activity [7]: 100%
C=CCN1CCC2Cc3c(cccc3OC)CC21 (racemic) |  |  | 429 | 
C=CCN1CC[C@H]2c3cccc(O)c3CC[C@H]21 | 22% | 108 | 49 | 
C=CCN1CCC2c3c(O)cccc3CCC21 (racemic) | 13% |  | 25 | 
CCCN1C[C@H]2c3c(cccc3OC)CC[C@H]21 (racemic) |  |  | 329 | 
Cc1[nH]c2cccc3c2c1C[C@@H]1C3C[C@H](NC(=O)C(C)(C)C)CN1C (stereo not given in full) | 11% | 3.1 |  | 
C=CCN1CCC2c3c(cccc3OC)CCC21 (racemic) | 0% | 8.5 |  | 
C=CCN1CCC2Cc3c(O)cccc3C[C@H]21 (mixture of isomers) | 91% | 1.4 | 25 | 
Oc1cccc2c1CC[C@@H]1NCCC[C@@H]21 (racemic) | 53 | 11 | 38 | 
